Source: ChEMBL document CHEMBL1148652, “Design of potent, orally available antagonists of the transient receptor potential vanilloid 1. Structure-activity relationships of 2-piperazin-1-yl-1H-benzimidazoles” (J Med Chem, 2006)
Values joined by “and” are separate entries in the source; they are usually repeats but may differ in a detail not shown here. Identical values can stand only once. Active and inactive are the calls of the source. The rule behind the calls is not given here.

Tests used:
[1] = molecular target: T1, Transient receptor potential cation channel subfamily V member 1 (Rattus norvegicus, UniProt O35433); assay: Antagonist activity against capsaicin-induced 45calcium ion uptake in CHO cells expressing rat TRPV1; format: functional, cell-based
T1 sequence (O35433 whole entry): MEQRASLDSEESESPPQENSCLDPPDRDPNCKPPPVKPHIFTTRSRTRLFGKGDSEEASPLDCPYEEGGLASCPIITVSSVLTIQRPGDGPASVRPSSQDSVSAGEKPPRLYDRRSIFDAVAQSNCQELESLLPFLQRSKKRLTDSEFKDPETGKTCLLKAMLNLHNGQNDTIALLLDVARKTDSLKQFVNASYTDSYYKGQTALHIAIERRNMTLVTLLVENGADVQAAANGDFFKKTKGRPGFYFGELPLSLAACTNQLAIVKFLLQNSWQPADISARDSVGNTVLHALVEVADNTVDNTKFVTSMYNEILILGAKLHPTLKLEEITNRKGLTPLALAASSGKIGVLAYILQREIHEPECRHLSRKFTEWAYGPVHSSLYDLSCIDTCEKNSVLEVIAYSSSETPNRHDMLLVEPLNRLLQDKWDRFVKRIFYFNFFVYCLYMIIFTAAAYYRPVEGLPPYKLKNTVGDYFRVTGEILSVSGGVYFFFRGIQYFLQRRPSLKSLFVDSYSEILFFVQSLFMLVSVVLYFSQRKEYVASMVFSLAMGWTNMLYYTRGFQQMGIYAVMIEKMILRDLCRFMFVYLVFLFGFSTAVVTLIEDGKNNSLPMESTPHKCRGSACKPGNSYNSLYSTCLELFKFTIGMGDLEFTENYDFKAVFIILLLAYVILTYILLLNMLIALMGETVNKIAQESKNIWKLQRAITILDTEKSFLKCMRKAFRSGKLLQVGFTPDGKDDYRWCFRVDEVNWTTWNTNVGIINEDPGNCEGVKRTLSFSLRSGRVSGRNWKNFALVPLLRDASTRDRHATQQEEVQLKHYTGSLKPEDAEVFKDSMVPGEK
Summary of the method: (§1)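 CHO cells recombinantly expressing rat TRPV1; inhibition of 45Ca2+ uptake triggered by capsaicin or by acid, pH 5. Functional IC50 in nM, averaged over at least two independent experiments, each with three replicates per concentration.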

[2] = molecular target: T1, Transient receptor potential cation channel subfamily V member 1; assay: Antagonist activity against acid-induced 45calcium ion uptake in CHO cells expressing rat TRPV1 at pH5; format: functional, cell-based; summary of the method: as §1
[3] = molecular target: Transient receptor potential cation channel subfamily V member 1 (Rattus norvegicus) (UniProt O35433); assay: Antinociceptive activity in po dosed Sprague-Dawley rat assessed as ability to block capsaicin-induced paw flinching; format: functional, organism-based
Sequence of Transient receptor potential cation channel subfamily V member 1 (Rattus norvegicus) (O35433 whole entry): as above
Summary of the method: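 Rats dosed orally, then challenged with intraplantar capsaicin (0.5 µg/[…] per paw) to provoke flinching. Eight animals per group; ED50 taken from dose-response.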

[4] = molecular target: Transient receptor potential cation channel subfamily V member 1 (Rattus norvegicus) (UniProt O35433); assay: Antinociceptive activity in Sprague-Dawley rat assessed as reversal of CFA-induced thermal hyperalgesia; format: functional
Summary of the method: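 Thermal hyperalgesia induced in rats by complete Freund's adjuvant; reversal assessed after oral dosing at 30 mg/kg.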

[5] = Clearance in Sprague-Dawley rat at 1 mg/kg, iv; format: ADME, organism-based; set-up: dose 1 mg/kg, route intravenous; details: in vivo
[6] = Volume of distribution in Sprague-Dawley rat at 1 mg/kg, iv; format: ADME, organism-based; set-up: dose 1 mg/kg, route intravenous; details: in vivo, read-out: Vdss
[7] = Elimination half life in Sprague-Dawley rat at 1 mg/kg, iv; format: ADME, organism-based; set-up: dose 1 mg/kg, route intravenous; details: in vivo
[8] = Tmax in Sprague-Dawley rat at 5 mg/kg, po; format: ADME, organism-based; set-up: dose 5 mg/kg, route oral; details: in vivo
[9] = Cmax in Sprague-Dawley rat at 5 mg/kg, po; format: ADME, organism-based; set-up: dose 5 mg/kg, route oral; details: in vivo
[10] = Oral bioavailability in Sprague-Dawley rat; format: ADME, organism-based; details: in vivo

| SMILES | IC50 [1] [nM] | IC50 [2] | other results |
| --- | --- | --- | --- |
| FC(F)(F)c1ccc2nc(N3CCN(c4c(Cl)cncc4Cl)CC3)[nH]c2c1 | 1370 | 1990 nM |  |
| COC(=O)c1ccc2nc(N3CCN(c4ncccc4C(F)(F)F)CC3)[nH]c2c1 | 1230 | > 4000 nM |  |
| Fc1ccc(-c2ccc3[nH]c(N4CCN(c5ncccc5C(F)(F)F)CC4)nc3c2)cc1F | 1140 | 351 nM |  |
| FC(F)(F)c1cc(-c2cc3ccccc3s2)c2nc(N3CCN(c4ncccc4C(F)(F)F)CC3)[nH]c2c1 | 26 | 22 nM |  |
| FC(F)(F)c1cc(C(F)(F)F)c2[nH]c(N3CCN(c4ncccc4C(F)(F)F)CC3)nc2c1 | 325 | 120 nM |  |
| FC(F)(F)c1cc(C2CCC(C(F)(F)F)CC2)c2nc(N3CCN(c4ncccc4C(F)(F)F)CC3)[nH]c2c1 (stereo not given) | 10 | 9 nM |  |
| C[C@@H]1CN(c2ncc(CO)cc2Cl)CCN1c1nc2c(N(Cc3ccccc3)Cc3ccccc3)cc(C(F)(F)F)cc2[nH]1 | 1.9 | 0.9 nM |  |
| FC(F)(F)c1ccc2[nH]c(N3CCN(c4ccncc4Cl)CC3)nc2c1 | 3910 | 8030 nM |  |
| N#Cc1ccc2[nH]c(N3CCN(c4ncccc4C(F)(F)F)CC3)nc2c1 | 3300 | > 4000 nM |  |
| FC(F)(F)c1cc(-c2nccs2)c2nc(N3CCN(c4ncccc4C(F)(F)F)CC3)[nH]c2c1 | 688 | 454 nM |  |
| FC(F)(F)c1ccc(-c2cc(C(F)(F)F)cc3[nH]c(N4CCN(c5ncccc5C(F)(F)F)CC4)nc23)cc1 | 51 | 37 nM |  |
| C[C@@H]1CN(c2ncc(CO)cc2C(F)(F)F)CCN1c1nc2c(-c3cc(F)c(F)c(F)c3)cc(C(F)(F)F)cc2[nH]1 | 1.4 | 0.7 nM |  |
| CC(C)(C)c1ccc2[nH]c(N3CCN(c4ncccc4C(F)(F)F)CC3)nc2c1 | 183 | 282 nM |  |
| C[C@H]1CN(c2nc3c(-c4cc(F)c(F)c(F)c4)cc(C(F)(F)F)cc3[nH]2)CCN1c1ncccc1Br | 767 | 254 nM |  |
| C[C@@H]1CN(c2ncc(N)cc2Cl)CCN1c1nc2c(-c3ccc(F)cc3)cc(C(F)(F)F)cc2[nH]1 | 98 | 33 nM |  |
| CC(O)c1cnc(N2CCN(c3nc4c(-c5cc(F)c(F)c(F)c5)cc(C(F)(F)F)cc4[nH]3)[C@H](C)C2)c(C(F)(F)F)c1 (mixture of isomers) | 1.5 | 1 nM |  |
| FC(F)(F)c1cc(Br)c2nc(N3CCN(c4ncccc4C(F)(F)F)CC3)[nH]c2c1 | 131 | 74 nM |  |
| Fc1ccc2[nH]c(N3CCN(c4ncccc4C(F)(F)F)CC3)nc2c1 | > 4000 | > 4000 nM |  |
| CC(O)c1cnc(N2CCN(c3nc4ccc(C(F)(F)F)cc4[nH]3)CC2)c(Cl)c1 (racemic) | 461 | 652 nM |  |
| Fc1ccc(Cc2cc(C(F)(F)F)cc3[nH]c(N4CCN(c5ncccc5C(F)(F)F)CC4)nc23)cc1F | 71 | 52 nM |  |
| FC(F)(F)c1ccc2[nH]c(N3CCN(c4ncccc4Cl)CC3)nc2c1 | 309 | 705 nM |  |
| FC(F)(F)c1cc2[nH]c(N3CCN(c4ncccc4C(F)(F)F)CC3)nc2cc1Br | 166 | 43 nM |  |
| C[C@@H]1CN(c2ncccc2C(F)(F)F)CCN1c1nc2ccc(C(F)(F)F)cc2[nH]1 | 48 | 35 nM |  |
| OCc1cnc(N2CCN(c3nc4ccc(C(F)(F)F)cc4[nH]3)CC2)c(Cl)c1 | 64 | 98 nM |  |
| FC(F)(F)c1ccc2[nH]c(N3CCN(c4c(Cl)cccc4Cl)CC3)nc2c1 | > 40000 | 1270 nM |  |
| FC(F)(F)c1cc(N2CCCCC2)c2[nH]c(N3CCN(c4ncccc4C(F)(F)F)CC3)nc2c1 | 29 | 21 nM |  |

| SMILES | IC50 [1] [nM] | IC50 [2] | other results |
| --- | --- | --- | --- |
| C[C@@H]1CN(c2ncc(NC(=O)CO)cc2Cl)CCN1c1nc2c(-c3ccc(F)cc3)cc(C(F)(F)F)cc2[nH]1 | 30 | 9.2 nM |  |
| C[C@@H]1CN(c2ncc(CO)cc2Cl)CCN1c1nc2c(NCc3ccccc3)cc(C(F)(F)F)cc2[nH]1 | 7 | 6.7 nM |  |
| CC(=O)c1cnc(N2CCN(c3nc4cc(C(F)(F)F)ccc4[nH]3)CC2)c(Cl)c1 | 581 | 832 nM |  |
| CC(C)(C)c1ccc2nc(N3CCN(c4ncccc4Cl)CC3)[nH]c2c1 | 87 | 310 nM |  |
| FC(F)(F)c1ccc2[nH]c(N3CCN(c4ncccc4I)CC3)nc2c1 | 221 | 310 nM |  |
| C[C@@H]1CN(c2ncc(C(O)CO)cc2Cl)CCN1c1nc2c(-c3cc(F)c(F)c(F)c3)cc(C(F)(F)F)cc2[nH]1 (mixture of isomers) | 0.9 | 0.9 nM | ED50 [3]: 8.8 mg/kg; Activity [4]: Active; clearance [5]: 4.5 mL/min/kg; Vd [6]: 1.89 L/kg; half-life [7]: 5.6 h; Tmax [8]: 4 h; Cmax [9]: 617 ng/mL; bioavailability [10]: 17% |
| C[C@@H]1CN(c2ncc(C(=O)O)cc2Cl)CCN1c1nc2c(-c3cc(F)c(F)c(F)c3)cc(C(F)(F)F)cc2[nH]1 | 46 | 27 nM |  |
| FC(F)(F)c1ccc2nc(N3CCN(c4ccccc4C(F)(F)F)CC3)[nH]c2c1 | 2060 | 406 nM |  |
| FC(F)(F)c1cc(-c2cnccn2)c2nc(N3CCN(c4ncccc4C(F)(F)F)CC3)[nH]c2c1 | 129 | 51 nM |  |
| CNC(=O)c1cnc(N2CCN(c3nc4ccc(C(F)(F)F)cc4[nH]3)CC2)c(Cl)c1 | 493 | > 40000 nM |  |
| Nc1ccc(-c2cc(C(F)(F)F)cc3[nH]c(N4CCN(c5ncccc5C(F)(F)F)CC4)nc23)cc1 | 1900 | 308 nM |  |
| COC(=O)c1cnc(N2CCN(c3nc4c(-c5cc(F)c(F)c(F)c5)cc(C(F)(F)F)cc4[nH]3)[C@H](C)C2)c(Cl)c1 | 0.3 | 0.3 nM |  |
| FC(F)(F)c1cc(-c2ccccc2)c2nc(N3CCN(c4ncccc4C(F)(F)F)CC3)[nH]c2c1 | 141 | 68 nM |  |
| COc1ccc(-c2cc(C(F)(F)F)cc3[nH]c(N4CCN(c5ncccc5C(F)(F)F)CC4)nc23)cn1 | 111 | 99 nM |  |
| FC(F)(F)c1ccc(N2CCN(c3nc4cc(C(F)(F)F)ccc4[nH]3)CC2)nc1 | 11300 | > 40000 nM |  |
| FC(F)(F)c1ccc2nc(N3CCN(c4ncccc4C(F)(F)F)CC3)n(Cc3ccccc3)c2c1 | 577 | 151 nM and 157 nM |  |
| FC(F)(F)c1ccnc(N2CCN(c3nc4cc(C(F)(F)F)ccc4[nH]3)CC2)c1 | > 5640 | 11900 nM |  |
| CC[C@@H]1CN(c2ncccc2C(F)(F)F)CCN1c1nc2cc(C(F)(F)F)ccc2[nH]1 | 648 | > 4000 nM |  |
| C[C@H]1CN(c2ncccc2Br)CCN1c1nc2c(-c3cc(F)c(F)c(F)c3)cc(C(F)(F)F)cc2[nH]1 | 104 | 75 nM |  |
| FC(F)(F)c1cc(/C=C/c2ccccc2)c2[nH]c(N3CCN(c4ncccc4C(F)(F)F)CC3)nc2c1 | 185 | 140 nM |  |
| C[C@@H]1CN(c2ncc(CO)cc2Cl)CCN1c1nc2cc(C(F)(F)F)cc(NC(=O)C3CCCCC3)c2[nH]1 | 1.6 | 1.2 nM |  |
| FC(F)(F)c1cc(-c2cccs2)c2[nH]c(N3CCN(c4ncccc4C(F)(F)F)CC3)nc2c1 | 373 | 221 nM |  |
| C[C@@H]1CN(c2ncc(CO)cc2Cl)CCN1c1nc2cc(C(F)(F)F)cc(NC(=O)OC(C)(C)C)c2[nH]1 | 2.1 | 1.1 nM |  |
| FC(F)(F)c1ccc(-c2cc3[nH]c(N4CCN(c5ncccc5C(F)(F)F)CC4)nc3cc2C(F)(F)F)cc1 | 8240 | 201 nM |  |
| NC(=O)c1cnc(N2CCN(c3nc4cc(C(F)(F)F)ccc4[nH]3)CC2)c(Cl)c1 | 430 | 1000 nM |  |
